The target of one data set is Dipeptidyl peptidase 4 (Homo sapiens, UniProt P27487). It counts as cell-free, Plasma.
Data set [1] can be described thus: Drug level in Wistar rat plasma at 1 mg/kg, po after 0.5 hr. The data set is classed as ADME, organism-based. Set-up: dose 1 mg/kg, route oral. To be noted: read-out: Drug uptake. The method in brief:
(§1)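 Male Wistar rats, 8 weeks old, fasted overnight; single oral dose 1 mg/kg as aqueous solution. Jugular vein blood (200 µL) at 0.5, 1, 2, 6 h; plasma deproteinized with acetonitrile, supernatant analysed by LC–MS/MS (C18 column, ammonium acetate/acetonitrile eluent, ESI).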

Data set [2] is described as follows: Drug level in Wistar rat plasma at 1 mg/kg, po after 1 hr. The following applies: read-out: Drug uptake. Set-up: dose 1 mg/kg, route oral. It counts as ADME, organism-based. A digest of the protocol: as §1
A short description of data set [3]: Drug level in Wistar rat plasma at 1 mg/kg, po after 2 hrs. The data set is classed as ADME, organism-based. Set-up: dose 1 mg/kg, route oral. To be noted: read-out: Drug uptake. The method in brief:
as §1

A short description of data set [4]: Drug level in Wistar rat plasma at 1 mg/kg, po after 6 hrs. The data set is classed as ADME, organism-based. Set-up: dose 1 mg/kg, route oral. The following applies: read-out: Drug uptake. The method in brief:
as §1

Data set [5] is described as follows: Chemical stability in aqueous buffer solution at pH 6.8 after 6 hrs. The following applies: read-out: Stability. It counts as physicochemical. The method in brief:
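Residual amount determined by reverse-phase HPLC (UV 210 nm, acetonitrile–H2O buffer elution at 1.0 mL/min) after 6 h incubation at 37 °C in pH 6.8 aqueous buffer; dihydrochloride salt used for one reference compound.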

The subject of data set [6] is Rattus norvegicus. Briefly: Reduction of hyperglycemia in Zucker fatty rat at 0.1 mg/kg, po after 30 mins by OGTT. The data set is classed as functional, organism-based. Set-up: dose 0.1 mg/kg. The method in brief:
(§2)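 Male Zucker fatty rats (lean controls), 10 weeks, fasted overnight, n = 6. Compound in distilled water given orally (0.1 or 0.3 mg/kg) 30 min before oral glucose 2 g/kg. Orbital sinus blood under ether anesthesia at set times; plasma glucose, insulin and DPP-IV activity measured. Mean ± SE; Dunnett's or Student's t-test vs vehicle.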

In data set [7] the test system is Rattus norvegicus. Briefly: Reduction of hyperglycemia in Zucker fatty rat at 0.3 mg/kg, po by after 30 mins OGTT. It counts as functional, organism-based. Set-up: dose 0.3 mg/kg. The method in brief:
as §2

The subject of data set [8] is Rattus norvegicus. Briefly: Inhibition of DPP4 activity in Zucker fatty rat plasma at 0.1 mg/kg, po after 15 mins by OGTT. It counts as functional, organism-based. Set-up: dose 0.1 mg/kg. The method in brief: as §2
Data set [9] relates to Rattus norvegicus. Put plainly: Inhibition of DPP4 activity in Zucker fatty rat plasma at 0.3 mg/kg, po after 15 mins by OGTT. It counts as functional, organism-based. Set-up: dose 0.3 mg/kg. A digest of the protocol: as §2
The test system of data set [10] is Rattus norvegicus. Briefly: Increase in insulin secretion in Zucker fatty rat plasma at 0.1 mg/kg, po after 30 mins by OGTT. Set-up: dose 0.1 mg/kg. The data set is classed as functional, organism-based. The method in brief:
as §2

For data set [11], the system named is Rattus norvegicus. Briefly: Increase in insulin secretion in Zucker fatty rat plasma at 0.3 mg/kg, po after 30 mins by OGTT. The data set is classed as functional, organism-based. Set-up: dose 0.3 mg/kg. A digest of the protocol:
as §2

The subject of data set [12] is Rattus norvegicus. Put plainly: Inhibition of DPP4 activity in Zucker fatty rat plasma at 0.1 mg/kg, po upto 120 mins by OGTT. The data set is classed as functional, organism-based. Set-up: dose 0.1 mg/kg. The method in brief:
as §2

Data set [13] relates to Rattus norvegicus. Briefly: Inhibition of DPP4 activity in Zucker fatty rat plasma at 0.3 mg/kg, po upto 120 mins by OGTT. It counts as functional, organism-based. Set-up: dose 0.3 mg/kg. The method in brief: as §2

Calls of active or inactive are those of the source. The rule behind the calls is not given here.

Dipeptidyl peptidase 4, sequence (P27487 whole entry): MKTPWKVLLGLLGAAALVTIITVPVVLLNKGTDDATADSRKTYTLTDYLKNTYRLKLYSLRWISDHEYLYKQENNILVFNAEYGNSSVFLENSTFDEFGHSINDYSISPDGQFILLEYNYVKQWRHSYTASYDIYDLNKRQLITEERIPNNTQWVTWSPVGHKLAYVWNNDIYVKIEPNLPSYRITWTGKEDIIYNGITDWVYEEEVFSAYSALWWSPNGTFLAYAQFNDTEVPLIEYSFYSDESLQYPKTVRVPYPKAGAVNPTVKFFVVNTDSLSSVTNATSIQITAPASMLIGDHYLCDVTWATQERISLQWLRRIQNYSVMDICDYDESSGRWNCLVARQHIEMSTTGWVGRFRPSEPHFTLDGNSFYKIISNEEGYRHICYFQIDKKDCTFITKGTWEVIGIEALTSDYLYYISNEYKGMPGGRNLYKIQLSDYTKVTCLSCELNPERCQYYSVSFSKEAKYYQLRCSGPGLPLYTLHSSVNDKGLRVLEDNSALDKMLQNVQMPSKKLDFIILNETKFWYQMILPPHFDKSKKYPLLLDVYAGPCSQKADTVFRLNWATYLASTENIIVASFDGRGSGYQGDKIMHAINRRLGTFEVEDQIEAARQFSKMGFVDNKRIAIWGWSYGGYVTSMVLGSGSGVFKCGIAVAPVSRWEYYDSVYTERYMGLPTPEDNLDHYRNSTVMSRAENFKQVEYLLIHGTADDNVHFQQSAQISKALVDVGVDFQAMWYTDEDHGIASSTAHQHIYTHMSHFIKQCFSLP

At Dipeptidyl peptidase 4, `CC(C)CNCC(C)(C)NCC(=O)N1C[C@@H](F)C[C@H]1C#N` registered an IC50 above 316 nM.

As for `N#Cc1ccc(NCCNCC(=O)N2C[C@@H](F)C[C@H]2C#N)nc1.O=C(O)/C=C\C(=O)O`, the concentration at 0.5 h in [1] was 157 ng/mL. Moreover, the concentration at 1 h in [2] was determined as 62 ng/mL. The concentration at 2 h in [3] came out at 8 ng/mL. Besides, in [4], the concentration at 6 h was 6 ng/mL.

Consider `CC[C@H](C)[C@@H](N)C(=O)N1C[C@@H](F)C[C@H]1C#N`, for which the remaining at 6 h in data set [5] came out at 70%. The concentration at 0.5 h in [1] was found to be 195 ng/mL. Further, in data set [2], the concentration at 1 h turned out to be 24 ng/mL. Moreover, the concentration at 2 h in data set [3] worked out at 5 ng/mL. Moreover, the concentration at 6 h in data set [4] amounted to 1 ng/mL.

As for `N#Cc1ccc(NCCNCC(=O)N2C[C@@H](F)C[C@H]2C#N)nc1`, the remaining at 6 h in data set [5] was found to be 86%.

In turn, `C#CC(CC)(CC)NCC(=O)N1C[C@@H](F)C[C@H]1C#N` yielded an IC50 at Dipeptidyl peptidase 4 above 316 nM.

For the compound `CC(C)(CO)NCC(=O)N1C[C@@H](F)C[C@H]1C#N`, the remaining at 6 h in [5] was found to be 96%. Moreover, the concentration at 0.5 h in data set [1] is 355 ng/mL. In addition, in [2], the concentration at 1 h is 274 ng/mL. In addition, the concentration at 2 h in data set [3] turned out to be 168 ng/mL. Besides, the concentration at 6 h in data set [4] turned out to be 31 ng/mL. For the same compound, the outcome with Rattus norvegicus [6], in the data set with Rattus norvegicus [7], in the data set with Rattus norvegicus [8], in the data set on Rattus norvegicus [9], in the data set with Rattus norvegicus [10] and with Rattus norvegicus [11] was Active. The result with Rattus norvegicus [12] and in the data set with Rattus norvegicus [13] was Active.

In general, IC50 refers to the concentration needed to halve the response being measured. Higher therefore signals lower potency.
